Numbered stars: 1 amine (or outer) side, 2 acyl side, 3 side chain; on linkers, the order of the positions; unused ones are H or OH. Square brackets hold non-standard residues; d marks the D form. Peptide text beside a SMILES is read from it. * marks the point of attachment. Emetine(N2') = CC[C@H]1CN2CCc3cc(OC)c(OC)cc3[C@@H]2C[C@@H]1C[C@@H]1c2cc(OC)c(OC)cc2CCN1*; PABC = O=C(OCc1ccc(N[*:1])cc1)[*:2]
What was measured:
[1] = tested on: PC3; experiment: MTT cell proliferation; conditions: 3-day exposure, media with 10% FBS
[2] = tested on: MCF-7; experiment: MTT cell proliferation; conditions: 3-day exposure, media with 10% FBS
[3] = tested on: LNCaP; experiment: MTT cell proliferation; conditions: 3-day exposure, media with 10% FBS
[4] = tested on: MDA-MB-231; experiment: MTT cell proliferation; format: cell-based, human; conditions: 3-day exposure, media with 10% FBS
[5] = tested on: FAP and DPPIV; experiment: Tandem hydrolysis by mixture of purified FAP and DPPIV; format: in vitro ADME; conditions: FAP 300 nM + DPPIV 30 nM, 37°C, HPLC and MS
Procedure, shortened: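 FAP expressed in Schneider S2 cells (induced with 500 μM CuSO4) and purified from supernatant on Ni-NTA; DPPIV is human recombinant from sf9 cells. Enzymes (FAP 300 nM, DPPIV 30 nM) in 100 mM Tris, 100 mM NaCl, pH 7.8. Substrate from 10 mM DMSO stock, 250 μM final, 2.5% DMSO. Shaken at 37°C for 24 hr; time-point aliquots quenched in cold acetonitrile, then HPLC and MS.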

[6] = Stability of prodrug 11 in human plasma; format: in vitro ADME; conditions: human plasma (EDTA), 400 μM, 37°C, 24 hr, methanol precipitation, HPLC and MS
Procedure, shortened: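 Compound from 10 mM DMSO stock was added to EDTA-anticoagulated human plasma, with a PBS control at the same concentration. Incubated at 37°C for 24 hr. At time points, 100 μl aliquots received 200 μl cold methanol, sat on ice 10 min, and were centrifuged at 13,000 rpm for 6 min. Supernatant analysed by HPLC and mass spectrometry.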

[7] = tested on: PrEC cells; experiment: Cytotoxicity in normal prostatic epithelial cells in serum free media
[8] = target: T1, FAP (Homo sapiens, UniProt Q12884); experiment: FAP-mediated hydrolysis of prodrugs ex vivo; format: in vitro ADME; conditions: purified FAP 300 nM, 37°C, up to 24 hr
T1 sequence (Q12884 27-760 limits assumed): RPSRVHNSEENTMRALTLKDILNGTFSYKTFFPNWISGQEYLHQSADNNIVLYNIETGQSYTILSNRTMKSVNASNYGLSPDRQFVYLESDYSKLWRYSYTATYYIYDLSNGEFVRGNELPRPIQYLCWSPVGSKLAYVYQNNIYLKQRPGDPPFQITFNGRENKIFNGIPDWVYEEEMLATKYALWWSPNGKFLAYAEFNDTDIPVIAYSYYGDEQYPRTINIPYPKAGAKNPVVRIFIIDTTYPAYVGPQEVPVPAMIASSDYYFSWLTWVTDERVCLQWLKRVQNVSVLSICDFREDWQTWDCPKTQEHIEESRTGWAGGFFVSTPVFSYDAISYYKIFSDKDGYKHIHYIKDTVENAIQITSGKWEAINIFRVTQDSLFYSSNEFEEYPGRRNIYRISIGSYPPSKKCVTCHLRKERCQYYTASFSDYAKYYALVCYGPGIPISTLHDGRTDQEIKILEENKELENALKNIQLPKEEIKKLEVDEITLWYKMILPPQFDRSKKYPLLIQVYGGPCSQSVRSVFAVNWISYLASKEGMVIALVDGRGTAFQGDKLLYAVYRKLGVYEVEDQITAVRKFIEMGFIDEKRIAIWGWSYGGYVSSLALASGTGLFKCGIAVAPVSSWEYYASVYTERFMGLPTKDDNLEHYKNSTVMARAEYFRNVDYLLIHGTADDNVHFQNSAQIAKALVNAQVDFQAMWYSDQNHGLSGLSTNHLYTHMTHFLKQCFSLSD

**Q.** What does the source list for `CC[C@H]1CN2CCc3cc(OC)c(OC)cc3[C@@H]2C[C@@H]1C[C@@H]1c2cc(OC)c(OC)cc2CCN1C(=O)OCc1ccc(NC(=O)[C@@H]2CCCN2C(=O)[C@H](C)NC(=O)[C@@H]2CCCN2C(=O)CNC(=O)[C@H](C)NC(=O)[C@@H]2CCCN2C(=O)CNC(=O)[C@H](CO)NC(=O)[C@H](C)NC(C)=O)cc1` [Compound 11] (Ac-ASGPAGPAP[PABC]-{Emetine(N2')})?
**A.** cytotoxicity / IC50 compared with emetine, PC3 (in words) [1]: identical to that for emetine; cytotoxicity / IC50 compared with emetine, MCF-7 (in words) [2]: identical to that for emetine; cytotoxicity / IC50 compared with emetine, LNCaP (in words) [3]: identical to that for emetine; IC50 compared with emetine, MDA-MB-231 (in words) [4]: identical to that for emetine; % emetine formed from 11, 2 hr ([5]; 2 hr): 22%; % precursor 10 formed from 11, 2 hr ([5]; 2 hr): 56%; % emetine formed from 11, 4 hr ([5]; 4 hr): 36%; % precursor 10 formed from 11, 4 hr ([5]; 4 hr): 58%; % precursor 10 in solution, 24 hr ([5]; 24 hr): 25%; precursor 10 or emetine detected after incubation in human plasma [6]: No detectable amount; cytotoxicity to PrEC at 100 nM and 1,000 nM (in words) ([7]; 3-day exposure, keratinocyte serum free media, no FAP or DPPIV): not cytotoxic; IC50 ([7]; read-out: calculated IC50 in the PrEC cell lines, 3-day exposure, expanded dose range, serum free media, absence of FAP and DPPIV): 7.73 µM; fold less cytotoxic than emetine in PrEC ([7]; serum free media, absence of FAP and DPPIV): more than 200 fold; cleavage by recombinant purified FAP (in words) [8]: progressively cleaved to the intermediate (precursor) 10
